The values below come from ChEMBL document CHEMBL4266021 (J Nat Prod, 2018).

Each structure is given as a SMILES string. Bounds are passed on as bounds.

Data set [1] concerns the target T1, Liver carboxylesterase 1 (Homo sapiens, UniProt P23141).
T1 sequence (P23141 whole entry): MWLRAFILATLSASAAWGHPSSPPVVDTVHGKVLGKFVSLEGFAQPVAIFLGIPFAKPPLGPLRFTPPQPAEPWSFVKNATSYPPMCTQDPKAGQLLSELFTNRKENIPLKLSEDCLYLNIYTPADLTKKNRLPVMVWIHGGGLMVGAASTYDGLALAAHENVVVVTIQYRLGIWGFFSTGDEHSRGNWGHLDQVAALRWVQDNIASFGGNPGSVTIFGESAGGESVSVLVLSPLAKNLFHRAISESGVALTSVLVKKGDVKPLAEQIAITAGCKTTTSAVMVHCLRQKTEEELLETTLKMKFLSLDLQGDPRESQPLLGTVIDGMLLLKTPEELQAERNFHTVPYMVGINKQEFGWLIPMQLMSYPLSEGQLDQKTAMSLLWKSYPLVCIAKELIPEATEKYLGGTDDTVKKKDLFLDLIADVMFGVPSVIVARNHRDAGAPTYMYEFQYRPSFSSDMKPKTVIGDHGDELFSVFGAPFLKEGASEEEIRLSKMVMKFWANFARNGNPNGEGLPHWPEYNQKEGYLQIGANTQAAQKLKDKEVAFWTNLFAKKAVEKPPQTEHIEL
The data set can be described thus: Binding affinity to serine residue of human CE1 assessed as adduct formation at 10 uM by mass spectrum analysis. The essentials:
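hCE1 purified from serum-free medium of baculovirus-infected Spodoptera frugiperda cells, incubated with 10μM inhibitor. Unbound compound removed by dilution and repeated size-exclusion spin chromatography. Intact mass by ESI positive-mode MS (600–2800 m/z) in 3:2 water-acetonitrile with 0.1% formic acid, 2 min acquisition. Spectra deconvoluted, and adduct read as mass shift versus DMSO-treated protein.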

A short description of data set [2]: Inhibition of human intestinal carboxylesterase using o-nitrophenyl acetate as substrate. The gist of the method:
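Recombinant hiCE secreted from baculovirus-infected Spodoptera frugiperda cells and purified from serum-free medium. Activity measured spectrophotometrically with o-nitrophenyl acetate as substrate. Routinely at least 8 inhibitor concentrations tested, and Ki derived.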

The target of data set [3] is T2, Acetylcholinesterase (Homo sapiens, UniProt P22303). The data set can be described thus: Inhibition of human AChE using acetylthiocholine as substrate.
Data set [4] addresses T3, Cholinesterase (Homo sapiens, UniProt P06276). The data set can be described thus: Inhibition of human BuChE using butyrylhiocholine as substrate.
Data set [5] concerns the target T4, carboxylesterase 1 (CE1) (Homo sapiens, UniProt P23141).
T4 sequence (P23141 whole entry): T1 sequence (P23141 whole entry)
In words: Irreversible inhibition of human CE1 assessed as residual activity preincubated with enzyme followed by compound dilution measured after 18 hrs using o-NPA as substrate relative to control. Conditions: probe o-NPA, read-out: Activity; call rule not given here.

Data set [6] can be described thus: Irreversible inhibition of human intestinal carboxylesterase assessed as residual activity preincubated with enzyme followed by compound dilution measured after 18 hrs using o-NPA as substrate relative to control. The essentials:
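Purified recombinant hiCE pre-incubated with inhibitor, then extensively diluted and passed through size-exclusion filtration to remove free compound. Recovered protein assayed for residual esterase activity with o-NPA. Benzil (reversible inhibitor) and DMSO (solvent) served as controls.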

For data set [7], the target named is T4, carboxylesterase 1 (CE1). The data set can be described thus: Inhibition of human CE1 expressed in human U373MG cells assessed as reduction in enzyme-mediated oseltamivir hydrolysis at 10 uM preincubated for 10 mins followed by oseltamivir addition measured after 30 mins by UPLC-MS analysis relative to control. Conditions: U373MG cells that express human CE1, probe oseltamivir. The format is cell-based. The gist of the method:
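U373MG glioblastoma cells expressing hCE1 (~10^6 per well) pretreated 10 min with 10μM inhibitor, then given oseltamivir (20μM final). After 30 min, media harvested, mixed with an equal volume of acetonitrile and centrifuged. Oseltamivir carboxylate quantified by UPLC (C18, water:acetonitrile gradient) with MS detection. Expressed as percent of DMSO-treated cells. Benzil used as positive control; duplicate points.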

For data set [8], the target named is T4, carboxylesterase 1 (CE1). In words: Inhibition of human CE1 expressed in human U373MG cells assessed as reduction in enzyme-mediated oseltamivir hydrolysis by measuring oseltamivir carboxylate level at 10 uM preincubated for 10 mins followed by oseltamivir addition measured after 30 mins by UPLC-MS analysis relative to control. Set-up: scale not given: the % may be the effect or the level left. The format is cell-based. As to conditions: U373MG cells that express human CE1, probe oseltamivir, read-out: Activity. The gist of the method: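 U373MG glioblastoma cells engineered to express hCE1 (~10^6 per well) were pre-incubated 10 min with 10μM inhibitor, then oseltamivir was added (20μM final) for 30 min. Media were harvested, mixed with an equal volume of acetonitrile and centrifuged. Oseltamivir carboxylate was measured by UPLC (C18, water:acetonitrile gradient) with MS detection, as percent of DMSO-treated cells. Benzil was the positive control; duplicate points.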

The target of data set [9] is T2, Acetylcholinesterase. In words: Inhibition of human AChE at 10 uM using acetylthiocholine as substrate relative to control.
Data set [10] has as its target T3, Cholinesterase. The data set can be described thus: Inhibition of human BuChE at 10 uM using butyrylhiocholine as substrate relative to control.
Data set [11] has as its target T1, Liver carboxylesterase 1. In words: Inhibition of human CE1 using o-NPA as substrate. The gist of the method: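 Recombinant human CE1 was purified from serum-free media of baculovirus-infected Spodoptera frugiperda cells secreting the enzyme. Activity was read spectrophotometrically with o-nitrophenyl acetate as substrate. At least 8 inhibitor concentrations were used and Ki was derived from them.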

T2 sequence (P22303 whole entry): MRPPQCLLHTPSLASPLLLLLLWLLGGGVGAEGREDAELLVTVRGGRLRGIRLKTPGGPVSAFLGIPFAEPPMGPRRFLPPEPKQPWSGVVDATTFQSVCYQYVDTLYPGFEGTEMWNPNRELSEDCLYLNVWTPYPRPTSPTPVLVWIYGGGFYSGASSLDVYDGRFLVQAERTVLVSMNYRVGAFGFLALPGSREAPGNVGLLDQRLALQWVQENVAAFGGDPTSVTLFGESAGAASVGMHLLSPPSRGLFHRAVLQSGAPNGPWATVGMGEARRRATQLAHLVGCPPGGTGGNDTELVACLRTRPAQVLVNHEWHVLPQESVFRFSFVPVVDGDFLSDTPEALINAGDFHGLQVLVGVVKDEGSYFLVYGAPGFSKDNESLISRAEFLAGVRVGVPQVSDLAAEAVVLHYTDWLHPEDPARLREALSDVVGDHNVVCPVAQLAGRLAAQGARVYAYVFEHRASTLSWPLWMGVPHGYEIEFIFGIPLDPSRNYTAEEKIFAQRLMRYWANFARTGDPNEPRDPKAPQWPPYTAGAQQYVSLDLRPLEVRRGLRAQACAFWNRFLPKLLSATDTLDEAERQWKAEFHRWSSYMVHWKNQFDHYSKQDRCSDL
T3 sequence (P06276 whole entry): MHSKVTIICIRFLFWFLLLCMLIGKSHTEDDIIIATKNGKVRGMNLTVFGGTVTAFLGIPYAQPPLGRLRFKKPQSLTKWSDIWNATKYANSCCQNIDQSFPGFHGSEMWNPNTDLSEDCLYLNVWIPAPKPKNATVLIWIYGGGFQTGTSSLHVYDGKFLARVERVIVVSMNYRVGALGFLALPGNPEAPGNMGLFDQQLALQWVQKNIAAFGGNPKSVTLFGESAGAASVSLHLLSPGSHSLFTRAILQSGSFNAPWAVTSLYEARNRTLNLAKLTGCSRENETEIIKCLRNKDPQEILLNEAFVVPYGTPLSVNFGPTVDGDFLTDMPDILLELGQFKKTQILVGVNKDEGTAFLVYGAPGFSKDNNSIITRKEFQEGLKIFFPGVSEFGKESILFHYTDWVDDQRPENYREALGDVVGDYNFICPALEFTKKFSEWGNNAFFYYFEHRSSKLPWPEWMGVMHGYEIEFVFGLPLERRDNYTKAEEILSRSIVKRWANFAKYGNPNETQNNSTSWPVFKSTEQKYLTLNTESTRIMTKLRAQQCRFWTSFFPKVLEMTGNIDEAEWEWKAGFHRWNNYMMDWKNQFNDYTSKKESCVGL

For `O=S(=O)(F)Cc1ccccc1` [PHENYLMETHYLSULFONYLFLUORIDE], at Liver carboxylesterase 1 [1], the Activity entry was “Active”.
`C[C@H]1COc2c1c(=O)oc(=O)c1c3c(ccc21)C(C)(C)CCC3` registered a Ki in data set [2] of 0.00075 µM. Besides, the IC50 was 3.21 µM against Acetylcholinesterase [3] and 2.84 µM on Cholinesterase [4]. For the same molecule, the activity at 18 h at carboxylesterase 1 (CE1) [5] fell in the range of 3 to 16%. The Activity in data set [6] fell in the range of 1 to 9%. Besides, the inhibition at 0.5 h, 10 µM at carboxylesterase 1 (CE1) [7] was > 70%. Also, the activity at 0.5 h, 10 µM at carboxylesterase 1 (CE1) [8] is 10%. Further, the inhibition at Acetylcholinesterase [9] is 68%; against Cholinesterase [10] it was 69%.
As for `Cc1coc2c1c(=O)oc(=O)c1c3c(ccc12)C(C)(C)CCC3`, the affinity in data set [2], expressed as Ki, was 0.0014 µM. For the same molecule, the IC50 was 3.31 µM against Acetylcholinesterase [3] and 7.88 µM on Cholinesterase [4]. Also, at carboxylesterase 1 (CE1) [5], the activity at 18 h lay within 6 to 10%. Further, the Activity in data set [6] was 0.1 to 40%; on Liver carboxylesterase 1 [1] it was “Active”. Besides, on carboxylesterase 1 (CE1) [7], the inhibition at 0.5 h, 10 µM was > 70%. Also, the activity at 0.5 h, 10 µM on carboxylesterase 1 (CE1) [8] was determined as 27%. Further, the inhibition is 65% on Acetylcholinesterase [9] and 38% on Cholinesterase [10].
Consider `Cc1cccc2c1ccc1c3occ(C)c3c(=O)oc(=O)c21`, for which the Ki on Liver carboxylesterase 1 [11] was 0.0024 µM; in data set [2], 0.00082 µM. Moreover, the IC50 against Acetylcholinesterase [3] and at Cholinesterase [4] was > 10 µM in each case. On carboxylesterase 1 (CE1) [5], the activity at 18 h was found to be 54%. Also, the Activity in [6] is 4%. Moreover, the inhibition at 0.5 h, 10 µM at carboxylesterase 1 (CE1) [7] was > 70%. Besides, the activity at 0.5 h, 10 µM at carboxylesterase 1 (CE1) [8] was 12%. Moreover, the inhibition against Acetylcholinesterase [9] is 47%; against Cholinesterase [10], 32%.
Turning to `O=C(C(=O)c1ccccc1)c1ccccc1` [BENZIL], the activity at 18 h on carboxylesterase 1 (CE1) [5] amounted to 85%. Besides, the Activity in data set [6] was found to be 98%. Besides, at carboxylesterase 1 (CE1) [8], the activity at 0.5 h, 10 µM amounted to 5%.
Consider `Cc1cccc2c1ccc1c3c(c(=O)oc(=O)c12)[C@@H](C)CO3`, for which the Ki at Liver carboxylesterase 1 [11] worked out at 0.0036 µM; in [2] it was 0.00061 µM. Moreover, the IC50 on Acetylcholinesterase [3] came out at 10.1 µM; at Cholinesterase [4], 7.82 µM. In addition, the activity at 18 h at carboxylesterase 1 (CE1) [5] turned out to be 9%. Besides, the figures for the Activity (in data set [6]; on Liver carboxylesterase 1 [1]) were 18% and “Active”, respectively. The inhibition at 0.5 h, 10 µM on carboxylesterase 1 (CE1) [7] came to 99%. The activity at 0.5 h, 10 µM at carboxylesterase 1 (CE1) [8] turned out to be 1%. Further, the inhibition at Acetylcholinesterase [9] was determined as 66%; against Cholinesterase [10], 61%.

A word on the Ki: it is a dissociation constant, usually derived from enzyme kinetics or from competition with a known ligand. By IC50 is commonly meant the concentration that inhibits the measured activity by half. For orientation: inhibition means the percentage by which the read-out fell short of the control.
